Published values pooled from the literature.
Compare with care: the assays were run in different laboratories.
Target: Angiopoietin-1 receptor (TEK, Homo sapiens, UniProt Q02763)

| observed | mode | technique | concentration | quantity | value | Structure (SMILES) |
| --- | --- | --- | --- | --- | --- | --- |
| binding |  | competition with immobilised ligand | 1 µM | remaining binding | 100% | COc1ccc2[nH]c3c4[nH]c5ccc(OC)cc5c4c4c(c3c2c1)C(=O)NC4=O |
| cell-free assay |  |  | 1 µM | remaining signal | 46% | C#Cc1cnc(Nc2ccnc(CO)c2)nc1Nc1ccccc1S(C)(=O)=NC#N (centres unmarked) |
| cell-free assay |  | competition with immobilised ligand | 1 µM | remaining binding | 92% | C[C@H]1CC[C@H](n2c3cnccc3c3cnc(Nc4ccc5c(n4)CCN(C(=O)CO)C5)nc32)CC1 |
| enzyme activity | inhibitor |  | 1 µM | inhibition | 0% | CC#CC(=O)N1CCC[C@H]1c1nc(-c2ccc(C(=O)Nc3ccccn3)cc2)c2c(N)nccn12 |
| cell-free assay |  | competition with immobilised ligand | 25 µM | remaining binding | 98% | N#Cc1ccc(NC(=O)Nc2ccccc2)cc1 |
| binding |  | competition with immobilised ligand | 0.5 µM | remaining binding | 94% | CCCCC(=O)Nc1ccc(-c2ccc3ncn(CCC)c(=O)c3c2)cn1 |
| cell-free assay |  |  | 1 µM | inhibition | 0% | C=CC(=O)N1CCC([C@@H]2CCNc3c(C(N)=O)c(-c4ccc(Oc5ccccc5)cc4)nn32)CC1 |
| cell-free assay |  |  | 1 µM | remaining signal | 87% | COc1ccc2oc(-c3ccc4nc(N)oc4c3)c/c(=N\c3ccccc3NC(=O)CCN)c2c1 |
